Tn7 DDE FP: disrupts Tn7 cyclic peptide binding to fibrin D-Dimer-E complex; AID 720508; FP displacement of FITC-Tn7 peptide from fibrin DD(E); 0% = median of compound wells per plate; actives 0.13% (n = 370,000); inhibition, % at 8.3 µM;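 active = inhibition above the mean of compounds falling within the control limits plus 3 SD of them, cut at about 14% in these data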;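 note: 0% = plate median of compound wells and 100% = 10 µM Aha-Tn7 peptide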
Target sequence (P02675 whole entry, looked up): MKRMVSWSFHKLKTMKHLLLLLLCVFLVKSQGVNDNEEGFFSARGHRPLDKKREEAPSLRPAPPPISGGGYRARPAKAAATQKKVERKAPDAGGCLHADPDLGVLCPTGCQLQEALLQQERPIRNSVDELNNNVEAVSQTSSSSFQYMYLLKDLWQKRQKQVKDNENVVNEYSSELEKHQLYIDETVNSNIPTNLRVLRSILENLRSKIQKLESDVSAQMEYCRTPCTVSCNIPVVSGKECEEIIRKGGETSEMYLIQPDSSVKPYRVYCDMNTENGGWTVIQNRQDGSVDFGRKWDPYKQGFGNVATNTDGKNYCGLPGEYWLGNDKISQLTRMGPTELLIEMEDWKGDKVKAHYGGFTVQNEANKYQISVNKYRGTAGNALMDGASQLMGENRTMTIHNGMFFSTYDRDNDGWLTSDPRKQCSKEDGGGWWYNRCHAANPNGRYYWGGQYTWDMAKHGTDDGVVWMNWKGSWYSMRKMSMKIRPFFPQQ
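Assay system: Fibrin-DD(E) protein isolated from polymerized human fibrin clots; read-out basis: percent inhibition; medium: Tris/NaCl/CaCl2 buffer, pH 7.8; signal: FP measurement; incubation: 10 min plus 3 h, room temperature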
NRP1-CendR mod: alters CendR peptide binding to human NRP-1; O14786; FAM-RPARPAR peptide binding to NRP-1, fluorescence polarization; inhibition, % at 25 µM; actives 0.85% (n = 360,000); AID 602438;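 active = inhibition or corrected inhibition above about 18%, plus a signal ratio from 0.5 to 1.5, limit read from the data, passing the limit was not always enough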
aDG glyco act: alpha-DG glycosylation activation | AID 624168 | activation, % at 10 µM | actives 0.22% (n = 360,000) | Pro5-aDG cells, alpha-DG glycosylation AlphaScreen (IIH6); 0% Pro5, 100% B10-LARGE cell signal;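 active = activation of at least 8% versus controls, or a plate z-score of at least 8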;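 note: Pro5 are CHO cells carrying HIG-tagged alpha-DG that lacks glycosylation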
Tn6 DDE FP: DD(E)-Tn6 binding inhibition, primary FP screen. Fibrin DD(E) TRITC-Tn6 fluorescence polarization displacement. inhibition, % at 8.3 µM. actives 0.21% (n = 370,000). AID 720509;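 active = inhibition above a per-campaign cutoff: mean of compounds within control limits plus 3 SD, cut at about 15% in these data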;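 note: 0% = median of all compound wells on the plate and 100% = blocking peptide control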
aDG glyco conf: alpha-DG glycosylation activation, confirmation | shares compounds with aDG glyco act | Pro5-aDG cells, IIH6 AlphaLISA; scaled to LARGE-overexpressing B10 cells as 100% | activation, % at 10 µM (by protocol) | actives 17% (n = 600) | AID 651671;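 active = activation of at least 7% in one or more replicates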;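 note: cells exposed to compound for two days before detection; 0% = DMSO-treated Pro5 cells and 100% = DMSO-treated B10-LARGE cells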
The depositor's hits bear a star; / = no result given. Hits are enriched below; roughly 1.3% of the tested compounds scored in any of these assays.

SMILES	Tn7 DDE FP	NRP1-CendR mod	aDG glyco act	Tn6 DDE FP	aDG glyco conf
Cc1cc(=O)oc2cc(OCC(=O)N3CCc4ccccc4C3)ccc12	3	4	4.2*	3	1
CCCC(=O)Nc1nnc(SCC(=O)Nc2ccc(OCC)cc2)s1	-1	-6	0	4	/
COC(=O)[C@]12C[C@H](CC(=O)NCc3ccccc3)C(=O)N(Cc3ccccc3)C1=C[C@H](C1CCCC1)O[C@@H]2C	6	/	/	4	/
Cc1nn(C)cc1C1C2=C(CC(C)(C)CC2=O)N(c2ccccc2)C2=C1C(=O)CC(C)(C)C2	-5	10	4.2*	-3	-1
CCOC(=O)N1CCN(S(=O)(=O)c2ccc(OCC)cc2)CC1	4	4	0	-11	/
Cn1nc(-c2ccccc2)cc1NC(=O)[C@@H]1O[C@H](CO)[C@H](O)[C@H](O)[C@H]1O	-3	-15	1	1	/
O=C1CCC[C@H]2[C@@H](Cc3ccccc3)[C@@H](O)CC[C@]23CCCN13	3	/	/	-1	/
O=C(COc1ccccc1)Nc1cccc(-c2nn[nH]n2)c1	2	-1	0	-3	/
O=C(COc1ccc2ccc(=O)oc2c1)N1CCN(C(=O)C2COc3ccccc3O2)CC1 (configuration not stated)	0	14	7.8*	-2	0
CCn1c(=O)c(=O)[nH]c2cc(C(=O)NC3CC3)ccc21	0	-1	0	5	/
Cc1ccc(-n2c(N)cc(=O)nc2SCC(=O)NC2CCCCC2)cc1C	-5	0	1	8	/
CC(C)(C)c1ccc(S(=O)(=O)N2CCCC(C(=O)NCc3cccs3)C2)cc1 (configuration not stated)	0	/	/	-8	/
Cc1cccc(S(=O)(=O)c2c(N)n(Cc3ccco3)c3nc4ccccc4nc23)c1	8	-110	21*	-1	1
COC(=O)COc1ccc(S(=O)(=O)Nc2ccc(C(N)=O)cc2)cc1Cl	-3	-8	77*	0	-1
CCc1ccccc1NC(=O)CSc1nc2ccccc2nc1N1CCOCC1	-7	-9	13*	-6	-1
CCCCCNC(=O)C1C(=O)Nc2ccccc2C(=O)N1c1ccc(OC)cc1 (configuration not stated)	1	7	0	3	/
C[C@H](CO)N1C[C@H](C)[C@@H](CN(C)S(=O)(=O)c2ccccc2)OCCCC[C@H](C)Oc2ccc(NC(=O)CCC(F)(F)F)cc2C1=O	4	0	3.4*	3	0
CCOc1ccc(S(=O)(=O)N2CCN(c3ccccc3OC)CC2)c2cccnc12	-4	-2	6.5*	2	0
COc1ccc(NC(=O)NC(C)(C(F)(F)F)C(F)(F)F)cc1	-3	-5	0	2	/
Cc1ccc(N(Cc2cc3ccc(C)cc3[nH]c2=O)C(=O)c2ccco2)c(C)c1	2	1	2.4*	6	1
CC(=O)c1c(COC(=O)c2ccc(C)cc2)nc2ccccc2[n+]1[O-]	-9	-13	2.8*	5	-1
NC(c1csc(Nc2cc(Oc3ccccc3)ncn2)n1)C1CCCCC1 (configuration not stated)	-11	12	9.7*	2	11*
COC(=O)c1ccc(-n2c(C)cc(-c3csc(NC(=O)c4ccc(S(=O)(=O)N(C)C)cc4)n3)c2C)cc1	-4	-16	11*	-10	0
CN1CCN(S(=O)(=O)c2ccc(N(C)Cc3ccc(C(F)(F)F)cc3)c([N+](=O)[O-])c2)CC1	4	7	5.8*	-7	1
O=C(O)COc1c(-c2ccccc2)oc2ccccc2c1=O	1	1	0	0	/
SMILES	Tn7 DDE FP	NRP1-CendR mod	aDG glyco act	Tn6 DDE FP	aDG glyco conf
CC(=O)N1CCN(c2ccc(N3CCN(C(C)=O)[C@@H](C)C3)c(C)c2)[C@@H](C)C1	1	/	/	4	/
CC(C)NC(=O)N(C)C[C@H]1Oc2ccc(NC(=O)Cc3ccccc3)cc2C(=O)N([C@H](C)CO)C[C@@H]1C	-1	0	9.5*	-2	-1
COc1cccc(CN(C)C(=O)c2cccc(S(=O)(=O)N3CCN(c4ccc(F)cc4)CC3)c2)c1OC	-1	3	3.5*	-3	0
CC1CCN(c2ccc(C(=O)O)cc2NS(=O)(=O)c2ccccc2[N+](=O)[O-])CC1	0	/	/	5	/
Cc1ccc(NC(=O)c2ccc([N+](=O)[O-])s2)cc1S(=O)(=O)N1CCOCC1	-5	-4	9.0*	-7	6.1*
S=C(Nc1ccc(Cl)c(Cl)c1)Nc1nnc(-c2ccncc2)s1	-1	/	/	-8	/
COc1ccccc1OCC(=O)N1CCN(C(=O)COc2ccccc2OC)CC1	-4	14	0	-6	/
CC1CCN(C(=O)c2[nH]cnc2C(=O)N[C@H](C)c2ccccc2)CC1	-1	-2	0	-7	/
O=C1C2C3CC(C(Br)C3Br)C2C(=O)N1CC1CCCO1 (configuration not stated)	-3	-2	0	0	/
CCN(CC)C(=O)C12CC3CC(CC(Cl)(C3)C1)C2	-2	2	0	5	/
c1csc(Cn2nnnc2CN2CCN(c3nc4ccccc4s3)CC2)c1	-6	-8	6.0*	-3	2.8*
Cc1cc(=O)oc2cc(OCC(=O)N3CCCc4ccccc43)ccc12	-7	2	0	-10	/
c1ccc(-c2nnc(CN3CCN(C(c4ccccc4)c4ccccc4)CC3)o2)cc1	3	-4	6.8*	-2	0
CN1CC(c2ccccn2)C2(SC(=S)N(Cc3ccccc3)C2=O)C12C(=O)Nc1ccccc12 (configuration not stated)	8	1	0	-2	/
CCCCc1c(-c2ccc(OC)c(OC)c2)ncn1CCc1ccccc1OC	-12	-1	14*	-1	0
N/C(=N\OC(=O)Nc1ccccc1)c1ncc([N+](=O)[O-])s1	-6	-2	2.8*	-15	3.3*
COc1cccc(NC(=O)COC(=O)CCS(=O)(=O)c2ccc(C)cc2)c1	8	-5	0	5	/
COC(=O)[C@]12C[C@H](CC(=O)NCCc3ccccc3OC)C(=O)N(Cc3ccco3)C1=C[C@H](C1CCCC1)O[C@@H]2C	2	/	/	10	/
N/C(=N\OC(=O)COc1ccc(Br)cc1Cl)c1ccccn1	-8	5	14*	-1	0
Cc1cccc(OC[C@@H](O)CN2CCC(C(O)(c3ccccc3)c3ccccc3)CC2)c1	-1	/	/	-3	/
Cn1nccc1C(=O)Nc1cc(Cl)ccc1Cl	-1	12	2.7*	10	-1
Oc1cccc(C=NCc2ccccc2)c1	2	7	51*	-6	-1
COc1ccc(N2C(=O)c3cccc4c(N(C)CCO)ccc(c34)C2=O)cc1	-2	132	0	-2	/
FC(F)Oc1ccc(NC(=S)NC23CC4CC(CC(C4)C2)C3)cc1	-5	10	2.0*	5	0
CC(=O)c1ccc(NC(=O)C2CCCC2)cc1	-3	-20	2.1*	0	-1

Screens as filed in PubChem BioAssay.
